Source: PubChem
Hits are enriched below; roughly 2.3% of the tested compounds scored in any of these assays.
SKN-1 inh: inhibitors of C. elegans SKN-1 | C. elegans VP596 Pgst-4::GFP/RFP ratio, acrylamide-induced, 24 h | inhibition, % at 21.8 µM | hit rate 0.49% among 360,000;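 active = interference check ratio from 0.5 to 1.5 plus GFP to RFP signal ratio inhibition reaching or exceeding a fixed threshold, cut at about 30% in these data, passing the limit was not always enough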
DNMT1 block: DNMT1 (human) enzyme inhibition; AID 588458; hit rate 0.83% among 360,000; P26358; DNMT1 molecular beacon, Hinp1I cleavage, fluorescence; inhibition (reported as % activation of signal), % at 10 µM; in the data active = inhibition above about 50%
CSN deneddyl inh: CSN deneddylation inhibition; hit rate 0.38% among 360,000; AID 651999; Purified CSN, SCF-Nedd8-OG deneddylation, fluorescence polarization; Q92905; inhibition, % at 12.5 µM;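 active = pattern-corrected inhibition above about 35%, with an unprinted fluorescence ratio check between 0.5 and 1.5, limit read from the data, passing the limit was not always enough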
Target sequence (Q92905 whole entry, looked up, one chain of several): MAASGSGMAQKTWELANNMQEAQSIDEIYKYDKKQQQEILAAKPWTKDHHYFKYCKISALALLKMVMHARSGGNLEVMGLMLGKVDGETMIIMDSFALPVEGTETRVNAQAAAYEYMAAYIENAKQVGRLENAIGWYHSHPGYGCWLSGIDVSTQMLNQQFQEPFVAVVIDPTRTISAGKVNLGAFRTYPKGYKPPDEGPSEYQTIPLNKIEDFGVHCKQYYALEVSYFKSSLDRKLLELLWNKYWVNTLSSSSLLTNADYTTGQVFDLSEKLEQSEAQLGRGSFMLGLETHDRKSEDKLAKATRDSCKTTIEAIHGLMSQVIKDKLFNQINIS
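Schedule: reaction 90 min, room temperature / Assay system: HEK293T-derived human Csn5 enzyme / Input: Csn5 at 0.24 nM final / Measure: inhibition of Csn5 cleavage, % / Control set: substrate-only high control, full reaction low control / Technique: fluorescence polarization of the substrate / Buffer or medium: Tris/NaCl/DTT buffer, pH 7.5 / Reagent: SCFSkp2-Nedd8OG substrate at 10 nM final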
SUMO1-SIM PPI: alters human SUMO1 binding to SIM partners | P63165 | inhibition, % at 20 µM | AID 602429 | SUMO1 binding to a labelled peptide, TR-FRET, 1 h | hit rate 0.33% among 360,000; in the data active = inhibition above about 37%
Target sequence (P63165 whole entry, looked up): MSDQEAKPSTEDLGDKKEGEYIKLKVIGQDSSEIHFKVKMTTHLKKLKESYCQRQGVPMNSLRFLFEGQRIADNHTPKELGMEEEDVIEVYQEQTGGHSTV
Rpn11 block: blocks the human proteasome subunit Rpn11. O00487. human 26S proteasome, Ub4-pepOG fluorescence polarization; 20S core pre-blocked with epoxomicin. inhibition, % at 20 µM. hit rate 0.59% among 360,000. AID 588493;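 active = inhibition at 20 µM, scaled to each plate's controls, above about 33%, limit read from the data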
MT1-MMP act inh: MT1-MMP (human) activation inhibition; HT1080 RFP-PRO-GFP cells, GFP/RFP ratio fluorescence, overnight; percent of plate control window, DMSO zero; hit rate 0.061% among 360,000; GFP/RFP ratio change, % at 20 µM;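 active = GFP/RFP ratio change of at least 30% with cell ATP level not reduced by more than half and red fluorescence within 50% of control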
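Assay system: RFP-PRO-GFP reporter HT1080 cells; read-out basis: GFP/RFP fluorescence ratio; benchmarks: DMSO wells and RFP-L50D-GFP cells; doses: 20 µM single dose, 1% DMSO; schedule: overnight cell settling, then overnight compound exposure, 37 °C, 5% CO2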
DNMT1 interf DR: beacon fluorescence artifact, dose response counter-screen | shares compounds with DNMT1 block | molecular beacon fluorescence, spectral interference counter-screen | IC50, µM | 200 tested, under 10 active | AID 602382; call rule not given here
DNMT1 confirm: DNMT1 inhibition confirmation, single concentration; DNMT1 molecular beacon HinP1I cleavage, fluorescence; shares compounds with DNMT1 block; hit rate 8% among 2,300; inhibition, % at 10 µM;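 active = average inhibition of at least 30% in the single-concentration confirmation test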
Beacon interf: shows spectral interference in the DNMT1 beacon assay | shares compounds with DNMT1 block | DNMT1 molecular beacon spectral interference counterscreen, fluorescence 485/520 | activation (fluorescence interference), % at 10 µM | hit rate 1% among 2,300 | AID 602387;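 active = activation of at least 30% at 10 µM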;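 also: DNMT1 catalytic domain with a HinP1I cleavage step and a FAM/dabcyl DNA beacon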
Large screens that a line does not name were inactive (follow-up assays come after a bar, where shown).

CCOC(=O)[C@]12CCCC=C1N(Cc1cccc3ccccc13)C(=O)[C@H](CC(=O)NCc1ccc(OC)c(OC)c1)C2	none (no result: DNMT1 block, Rpn11 block)
CCOc1ccc(C(=O)Nc2cccc(C(=O)O)c2)cc1Cl	none
COc1ccc(OC)c(-c2oc3ccccc3c(=O)c2O)c1	none
COC(=O)CN1C(=O)S/C(=C/c2ccc(N3CCCCC3)o2)C1=O	DNMT1 block 67 (not shown: Rpn11 block) | DNMT1 confirm 70 | Beacon interf 52
CCOc1cc(/C=N/NC(=O)c2nnn(-c3nonc3N)c2C)ccc1OCc1ccc(F)cc1	none
CCCCCCCCC[n+]1cccc2c3ccccc3ccc21	none
CN(C)CC1CCC/C(=C\c2ccc(OC(=O)/C=C/c3ccc(Cl)c(Cl)c3)cc2)C1=O (stereo not drawn)	DNMT1 block 50 | DNMT1 confirm inactive | Beacon interf inactive
CCNC(=O)N(C)c1c(CC)nc2ccc(C(=O)N3CCN(S(=O)(=O)CC)CC3)cn12	DNMT1 block 53 | DNMT1 confirm inactive | Beacon interf inactive
COc1ccc(CCNc2ccc(C)cc2)cc1	none
COc1ccc(Br)cc1/C=N/n1nnnc1N	DNMT1 block 53 | DNMT1 confirm inactive | Beacon interf inactive
CC1CCN(C(=O)CSc2nc3c(c(=O)n2C)SC(C)C3)CC1 (stereo not drawn)	DNMT1 block 67 | DNMT1 confirm inactive | Beacon interf inactive
COc1ccc(C(=O)Nc2ccc(C)cn2)c(OC)c1	DNMT1 block 74 | DNMT1 confirm inactive | Beacon interf inactive
O=C(Nc1ccc(O)c2c(=O)cc(-c3cccc(Cl)c3)oc12)c1ccccc1Cl	DNMT1 block 53.5 | DNMT1 confirm inactive | Beacon interf inactive
NS(=O)(=O)c1ccc(CCNc2nn3c(-c4cccc(OC(F)(F)F)c4)cnc3s2)cc1	none
O=C(N/N=C/c1ccc(Br)s1)c1ccc([N+](=O)[O-])cc1	DNMT1 block 78.9 | DNMT1 confirm inactive | Beacon interf inactive
O=C(O)CCCCCN1C(=O)/C(=C\c2ccncc2)SC1=S	none
CCNC(=O)COC(=O)C1CCN(S(=O)(=O)c2ccc3c(c2)OCCO3)CC1	none
C=CCn1c(SCc2ccc3c(c2)OCO3)nc2scc(-c3ccco3)c2c1=O	DNMT1 block 103, CSN deneddyl inh 57 | DNMT1 confirm inactive | Beacon interf inactive
Cc1nc2sc3c(c2c(=O)[nH]1)CCC3	none
c1ccc2c(c1)C1=NCCN1c1ccccc1-2	DNMT1 block 66 | DNMT1 interf DR inactive | DNMT1 confirm 48 | Beacon interf inactive
COc1cccc(-c2cc(=O)c3cc(NC(=O)c4ccc(Cl)cc4)ccc3[nH]2)c1	DNMT1 block 65 | DNMT1 confirm inactive | Beacon interf inactive
O=C(/C=C/c1ccc(F)cc1)c1cc(Br)ccc1O	none
CCc1nc2ccc(C(=O)NCCN3CCNC3=O)cn2c1N(C)CCC(C)C	none
COc1ccc(-n2nc(C(=O)Nc3ccc(OC)c(OC)c3)c3c4ccccc4n(C)c3c2=O)cc1	DNMT1 block 60.0, CSN deneddyl inh 48.0 | DNMT1 confirm inactive | Beacon interf inactive
